Source: article PMC7986984 (Brain, behavior, and immunity, 2020)
Read-outs that look alike come from different tables or passages of the source. Marks after values point to notes of the source that are not given here.

Experiments:
[1] = type: in vivo, mice; details: for AUC: over 24 h; for Cmax: n = 6 +/- SEM
[2] = type: in vivo, mice; details: for AUC: over 24 h; for Cmax: mice, bolus by oral gavage, 0.25-24 h, n = 6 +/- SEM
[3] = system: Caco-2 / THP-1 coculture; assay: Transepithelial electrical resistance; type: cell-based, human; details: LPS +, TMF + (AHR antagonist); metabolites 250 ng/mL
How it was run: (§1)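 Caco-2 grown 18 days on 8 μm transwells to TEER 500 ohm×cm2, set over THP-1 differentiated with PMA (15 nM, 48 h). Pretreatment 24 h with fermented supernatant (50 μL/1 mL) or metabolites (250 ng/mL), with or without AHR antagonist TMF. Challenge with LPS 1 μg/ml, IFN-γ and ATP in both compartments. Read-outs: TEER before and after; kynurenine by chemical assay, % control; IL-1β by ELISA, fold over untreated. n = 4 wells; t-test.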

[4] = system: Kynurenine; assay: Kynurenine production; type: cell-based, human; details: LPS +, metabolites 250 ng/mL
How it was run: as §1

[5] = system: IL-1β; assay: IL-1β production; type: cell-based, human; details: LPS +, ELISA, metabolites 250 ng/mL
How it was run: as §1

[6] = male, mouse, brain, po, AUC, Chronic BDPP
[7] = male, mouse, brain, po, AUC, Chronic Synbiotic
[8] = male, mouse, brain, po, Cmax, Chronic BDPP
[9] = male, mouse, brain, po, Cmax, Chronic Synbiotic
[10] = male, mouse, brain, po, Tmax, Chronic BDPP
[11] = male, mouse, brain, po, Tmax, Chronic Synbiotic
[12] = male, mouse, plasma, po, AUC, Chronic BDPP
[13] = male, mouse, plasma, po, AUC, Chronic Synbiotic
[14] = male, mouse, plasma, po, Tmax, Chronic BDPP
[15] = male, mouse, plasma, po, Tmax, Chronic Synbiotic
[16] = TMF −, fold change from untreated controls

Row | SMILES | AUC [1, 6] | AUC [1, 7] | Cmax [1, 8] | Cmax [1, 9] | Tmax [1, 10] | Tmax [1, 11] | AUC [2, 12] | AUC [2, 13] | Tmax [2, 14] | Tmax [2, 15] | other results
1 | O=C(O)c1ccc(O)c(O)c1 [3,4-diHBA, 3,4-Dihydroxybenzoic acid] | 0.0881 µg·h/mL | 0.291 µg·h/mL | 15.2 ± 3.1 ng/mL | 14.4 ± 3.8 ng/mL | 18 min | 30 min | 0.138 µg·h/mL | 0.0334 µg·h/mL | 18 min | 18 min | 
2 | O=C(O)Cc1ccc(O)c(O)c1 [3,4-diHPAA, 3,4-Dihydroxyphenylacetic acid] | 2.2 µg·h/mL | 2.12 µg·h/mL | 100 ± 7 ng/mL | 126 ± 24 ng/mL | 60 min | 120 min | 0.74 µg·h/mL | 0.344 µg·h/mL | 30 min | 30 min | 
3 | O=C(O)c1cccc(O)c1 [3-HBA, 3-Hydroxybenzoic acid] | 0.0673 µg·h/mL | 0.146 µg·h/mL | 5.4 ± 0.4 ng/mL | 8.9 ± 1.8 ng/mL | 30 min | 240 min | 0.366 µg·h/mL | 0.214 µg·h/mL | 60 min | 60 min | 
4 | O=C(O)Cc1cccc(O)c1 [3-HPAA, 3-Hydroxyphenylacetic acid] | 0.029 µg·h/mL | 0.0412 µg·h/mL | 2.7 ± 0.3 ng/mL | 3.2 ± 0.5 ng/mL | 30 min | 30 min | 0.606 µg·h/mL | 1.08 µg·h/mL | 60 min | 18 min | 
5 | O=C(O)CCc1cccc(O)c1 [3-HPPA, 3-(3-Hydroxyphenyl)propionic acid] |  |  |  |  |  |  | 0.0047 µg·h/mL | 0.06 µg·h/mL | 60 min | 120 min | 
6 | COc1cc(-c2oc3cc(O)cc(O)c3c(=O)c2O)ccc1O [3′-MeQUER, Isorhamnetin] | 0.0269 µg·h/mL | 0.103 µg·h/mL | 12.2 ± 6.9 ng/mL | 28.4 ± 6.3 ng/mL | 18 min | 60 min | 0.0156 µg·h/mL | 0.0724 µg·h/mL | 15 min | 30 min | TEER (% Control) [3]: 73.4 ± 1.2 % Control; Kynurenine (% Change) ([4]; TMF +): 129.9 ± 13.8 % Change; Kynurenine (% Change) ([4]; TMF −): 102.3 ± 9.6τ % Change; IL-1β(Fold Change) ([5]; TMF +): 9.4 ± 0.3τ ^* Fold Change; IL-1β(Fold Change) [5, 16]: 6.5 ± 0.4τ Fold Change
7 | O=C(O)c1ccc(O)cc1 [4-HBA, 4-Hydroxybenzoic acid] | 1.7 µg·h/mL | 6.68 µg·h/mL | 108 ± 19.3 ng/mL | 448 ± 15 ng/mL | 0 min | 480 min | 0.866 µg·h/mL | 1.28 µg·h/mL |  | 1440 min | 
8 | O=C(O)C=Cc1ccc(O)cc1 [4-HCA, 4-Hydroxycinnamic acid] |  |  |  |  |  |  | 0.455 µg·h/mL | 1.67 µg·h/mL | 18 min | 18 min | 
9 | O=C(O)CNC(=O)c1ccc(O)cc1 [4-HHA, 4-Hydroxyhippuric acid] |  |  |  |  |  |  | 0.0017 µg·h/mL | 0.0059 µg·h/mL | 18 min | 120 min | 
10 | COc1c(O)cc(C(=O)O)cc1O [4-MeGA, 4-O-Methylgallic acid] | 0.0033 µg·h/mL | 0.0068 µg·h/mL | 2.2 ± 0.4 ng/mL | 5 ± 1 ng/mL | 30 min | 18 min | 0.336 µg·h/mL | 0.163 µg·h/mL | 30 min | 30 min | 
11 | COc1cc(O)c2c(=O)c(O)c(-c3ccc(O)c(O)c3)oc2c1 [7′-MeQUER, Rhamnetin] |  | 0.00114 µg·h/mL |  | 0.1 ± 0.09 ng/mL |  | 30 min |  | 0.0004 µg·h/mL |  | 30 min | TEER (% Control) [3]: 74.5 ± 2.0 % Control; Kynurenine (% Change) ([4]; TMF +): 132.0 ± 13.3 % Change; Kynurenine (% Change) ([4]; TMF −): 119.5 ± 4.3 % Change; IL-1β(Fold Change) ([5]; TMF +): 8.1 ± 0.4τ Fold Change; IL-1β(Fold Change) [5, 16]: 7.9 ± 0.4τ Fold Change
12 | Oc1cc(O)c2c(c1)OC(c1ccc(O)c(O)c1)C(O)C2 (stereo not drawn) [C, Catechin] |  |  |  |  |  |  |  |  |  |  | Tmax ([2]; Plasma, Chronic BDPP): 30 min; Cmax ([2]; Plasma, Chronic BDPP): 55.5 ± 7.8 ng/mL; AUC ([2]; Plasma, Chronic BDPP): 80.6** ng/mL*h; Tmax ([2]; Plasma, Chronic Synbiotic): 60 min; Cmax ([2]; Plasma, Chronic Synbiotic): 0.0098 ± 0.0007 ng/mL; AUC ([2]; Plasma, Chronic Synbiotic): 0.0252 µg·h/mL
13 | COc1cc(CCC(=O)O)ccc1O [DHFA, Dihyroferulic acid] |  |  |  |  |  |  |  |  |  |  | Tmax ([2]; Plasma, Chronic BDPP): 18 min; Cmax ([2]; Plasma, Chronic BDPP): 2.5 ± 0.7 ng/mL; AUC ([2]; Plasma, Chronic BDPP): 0.0307 µg·h/mL; Tmax ([2]; Plasma, Chronic Synbiotic): 18 min; Cmax ([2]; Plasma, Chronic Synbiotic): 0.0077 ± 0.0011 ng/mL; AUC ([2]; Plasma, Chronic Synbiotic): 0.0302 µg·h/mL
14 | Oc1ccc(CCc2cc(O)cc(O)c2)cc1 [DHRSV, Dihydroresveratrol] |  |  |  |  |  |  | 1.05 µg·h/mL | 7.8 µg·h/mL | 60 min | 480 min | 
15 | O=C1CCC(Cc2ccc(O)c(O)c2)O1 (stereo not drawn) [DHVL, 5-(3′,4′-Dihydroxyphenyl)-γ-valerolactone] |  |  |  |  |  |  | 0.123 µg·h/mL | 0.224 µg·h/mL | 30 min | 60 min | 
16 | Oc1cc(O)c2c(c1)O[C@H](c1ccc(O)c(O)c1)[C@H](O)C2 [EC, Epicatechin] |  |  |  |  |  |  | 0.189 µg·h/mL | 0.413 µg·h/mL | 18 min | 18 min | 
17 | COc1cc(/C=C/C(=O)O)ccc1O [FA, Ferulic acid] |  |  |  |  |  |  |  |  |  |  | Tmax ([1]; Brain, Chronic BDPP): 30 min; Cmax ([1]; Brain, Chronic BDPP): 1.5 ± 0.3 ng/mL; AUC ([1]; Brain, Chronic BDPP): 0.0188 µg·h/mL; Tmax ([1]; Brain, Chronic Synbiotic): 120 min; Cmax ([1]; Brain, Chronic Synbiotic): 0.0023 ± 0.0006 ng/mL; AUC ([1]; Brain, Chronic Synbiotic): 0.02 µg·h/mL; Tmax ([2]; Plasma, Chronic BDPP): 30 min; Cmax ([2]; Plasma, Chronic BDPP): 28.9 ± 9.7 ng/mL; AUC ([2]; Plasma, Chronic BDPP): 320.9** ng/mL*h; Tmax ([2]; Plasma, Chronic Synbiotic): 30 min; Cmax ([2]; Plasma, Chronic Synbiotic): 0.0226 ± 0.0062 ng/mL; AUC ([2]; Plasma, Chronic Synbiotic): 0.1388 µg·h/mL
18 | O=C(O)c1cc(O)c(O)c(O)c1 [GA, Gallic acid] | 7.56 µg·h/mL | 4.76 µg·h/mL | 1340 ± 611 ng/mL | 336 ± 112 ng/mL | 18 min | 120 min | 1.27 µg·h/mL | 2.39 µg·h/mL | 18 min |  | 
19 | O=C(O)CNC(=O)c1ccccc1 [HA, Hippuric acid] | 0.518 µg·h/mL | 1.81 µg·h/mL | 22.4 ± 11.6 ng/mL | 111 ± 7.2 ng/mL | 60 min | 480 min | 0.889 µg·h/mL | 1.32 µg·h/mL | 60 min | 240 min | 
20 | COc1cc(CC(=O)O)ccc1O [HVA, Homovanillic acid] | 5.92 µg·h/mL | 6.22 µg·h/mL | 296 ± 10 ng/mL | 301 ± 14 ng/mL | 60 min | 60 min | 0.205 µg·h/mL | 1.47 µg·h/mL | 60 min | 30 min | 
21 | O=c1c(O)c(-c2cc(O)c(O)c(O)c2)oc2cc(O)cc(O)c12 [MYR, Myricetin] | 0.0978 µg·h/mL | 0.578 µg·h/mL | 86.5 ± 38 ng/mL | 118 ± 18 ng/mL | 18 min | 60 min | 0.0853 µg·h/mL | 0.305 µg·h/mL | 30 min | 18 min | 
22 | O=C(O)Cc1ccccc1 [PA, Phenylacetic acid] | 6970 µg·h/mL | 14500 µg·h/mL | 447000 ± 37200 ng/mL | 760000 ± 140000 ng/mL | 30 min | 480 min | 8630 µg·h/mL | 8800 µg·h/mL | 30 min | 240 min | 
23 | Oc1cc(O)c2c(c1)O[C@H](c1ccc(O)c(O)c1)[C@H](O)[C@H]2c1c(O)cc(O)c2c1O[C@H](c1ccc(O)c(O)c1)[C@H](O)C2 [PAC-B2, Proanthocyanidin dimer B2] |  |  |  |  |  |  |  |  |  |  | Tmax ([2]; Plasma, Chronic BDPP): 30 min; Cmax ([2]; Plasma, Chronic BDPP): 2.0 ± 0.7 ng/mL; AUC ([2]; Plasma, Chronic BDPP): 0.0015 µg·h/mL; Tmax ([2]; Plasma, Chronic Synbiotic): 30 min; Cmax ([2]; Plasma, Chronic Synbiotic): 0.0027 ± 0.0008 ng/mL; AUC ([2]; Plasma, Chronic Synbiotic): 3.5* ng/mL*h
24 | O=c1c(O)c(-c2ccc(O)c(O)c2)oc2cc(O)cc(O)c12 [QUER, Quercetin] | 0.142 µg·h/mL | 0.544 µg·h/mL | 89.5 ± 48.3 ng/mL | 98.6 ± 24.7 ng/mL | 18 min | 120 min | 0.0461 µg·h/mL | 0.583 µg·h/mL | 18 min | 18 min | 
25 | Oc1ccc(/C=C/c2cc(O)cc(O)c2)cc1 [RSV, t-Resveratrol (−)] |  |  |  |  |  |  |  |  |  |  | Tmax ([1]; Brain, Chronic BDPP): 18 min; Cmax ([1]; Brain, Chronic BDPP): 9.5 ± 2.5 ng/mL; AUC ([1]; Brain, Chronic BDPP): 122.3** ng/mL*h; Tmax ([1]; Brain, Chronic Synbiotic): 120 min; Cmax ([1]; Brain, Chronic Synbiotic): 0.0038 ± 0.0002 ng/mL; AUC ([1]; Brain, Chronic Synbiotic): 0.0331 µg·h/mL; Tmax ([2]; Plasma, Chronic BDPP): 30 min; Cmax ([2]; Plasma, Chronic BDPP): 11628.0 ± 1788.0 ng/mL; AUC ([2]; Plasma, Chronic BDPP): 51313.0* ng/mL*h; Tmax ([2]; Plasma, Chronic Synbiotic): 30 min; Cmax ([2]; Plasma, Chronic Synbiotic): 15.785 ± 4.246 ng/mL; AUC ([2]; Plasma, Chronic Synbiotic): 33.1507 µg·h/mL
26 | COc1cc(C(=O)O)ccc1O [VA, Vanillic acid] | 0.169 µg·h/mL | 0.205 µg·h/mL | 9.7 ± 1 ng/mL | 13.9 ± 1.8 ng/mL | 18 min | 60 min | 0.299 µg·h/mL | 0.118 µg·h/mL | 30 min | 18 min | 
